Assay results taken from ChEMBL document CHEMBL4020720, “Oxadiazole-substituted naphtho[2,3-b]thiophene-4,9-diones as potent inhibitors of keratinocyte hyperproliferation. Structure-activity relationships of the tricyclic quinone skeleton and the oxadiazole substituent” (Eur J Med Chem, 2017).
pIC50: −log10 of the molar value.

Assays:
HaCaT [1] = experiment: Antihyperproliferative activity against human HaCaT cells after 48 hrs by MTT assay; format: functional, cell-based
Method in brief: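 HaCaT keratinocytes (mycoplasma-negative) exposed to compounds for 48 h, then MTT added (5 mg/mL stock in PBS) for 2 h at 37 °C. Formazan dissolved in DMSO and read at 570 nm, with 630 nm background. Inhibition = (1 − test/control) × 100, from test means (N = 3) against controls (N = 6-8). IC50 by nonlinear regression.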

[2] = biological target: NAD(P)H dehydrogenase [quinone] 1 (Homo sapiens) (UniProt P15559); experiment: Induction of recombinant human NQO-1-mediated superoxide generation assessed as two-electron reduction of compound by measuring SOD-inhibitable reduction of cytochrome c per unit enzyme at […] by spectrophotometric analysis (reference value: 0.2 +/- 0.1 micromol/L/min)
[3] = biological target: T1, NADPH--cytochrome P450 reductase (Homo sapiens, UniProt P16435); experiment: Induction of recombinant human CPR-mediated superoxide generation assessed as one-electron reduction of compound by measuring SOD-inhibitable reduction of succinoylated cytochrome c per 2 mU enzyme at […] by spectrophotometric analysis (reference value: 0.2 +/- 0.1 micromol/L/min)
T1 sequence (P16435 whole entry): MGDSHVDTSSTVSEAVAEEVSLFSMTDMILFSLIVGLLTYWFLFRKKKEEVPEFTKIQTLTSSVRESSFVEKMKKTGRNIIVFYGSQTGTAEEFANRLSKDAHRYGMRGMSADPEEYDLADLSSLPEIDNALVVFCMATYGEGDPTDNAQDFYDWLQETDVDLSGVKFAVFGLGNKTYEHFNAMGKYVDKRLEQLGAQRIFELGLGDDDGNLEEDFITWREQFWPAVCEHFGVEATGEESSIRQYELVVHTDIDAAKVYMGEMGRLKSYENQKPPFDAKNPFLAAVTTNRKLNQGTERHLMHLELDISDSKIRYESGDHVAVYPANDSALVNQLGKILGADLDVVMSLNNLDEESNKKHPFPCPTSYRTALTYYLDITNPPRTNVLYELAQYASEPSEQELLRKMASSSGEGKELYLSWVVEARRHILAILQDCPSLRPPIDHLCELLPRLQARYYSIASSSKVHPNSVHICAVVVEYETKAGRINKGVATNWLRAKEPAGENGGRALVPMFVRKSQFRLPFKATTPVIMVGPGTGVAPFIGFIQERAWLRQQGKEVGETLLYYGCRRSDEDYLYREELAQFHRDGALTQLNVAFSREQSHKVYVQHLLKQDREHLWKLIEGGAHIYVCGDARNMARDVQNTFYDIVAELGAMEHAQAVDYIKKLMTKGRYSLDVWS

HaCaT [4] = experiment: Induction of superoxide generation in human HaCaT cells assessed as 2-OH-E+ oxidized product formation by measuring mean fluorescence intensity at 50 umol/L after 30 mins by flow cytometry (reference value: 7.1 +/- 5.2); format: functional
HaCaT [5] = experiment: Induction of superoxide generation in human HaCaT cells assessed as 2-OH-E+ oxidized product formation by measuring mean fluorescence intensity at 5 umol/L after 18 hrs by flow cytometry (reference value: 367.5 +/- 80.1); format: functional
Method in brief: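 HaCaT keratinocytes grown in DMEM with 10% FBS and penicillin/streptomycin for 24 h at 37 °C, then exposed to test compound (5 µM, 0.1% DMSO final) for 18 h. DHE was added and loaded for 30 min, with shaking for the first 5 min, in the dark. Cells were trypsinized and read by flow cytometry (488 nm excitation, FL2 550–600 nm), 10 000 live cells, dead cells gated out. Read-out is MFI versus DMSO control; triplicate.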

HaCaT [6] = experiment: Induction of superoxide generation in human HaCaT cells assessed as 2-OH-E+ oxidized product formation by measuring mean fluorescence intensity at 5 umol/L preincubated with 5 umol/L NQO-1 inhibitor dicoumarol for 25 mins followed by compound treatment measured after 18 hrs by flow cytometry (reference value: 407.59 +/- 68.7); format: functional
Method in brief: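 HaCaT cells were cultured as for the chronic assay and preincubated 25 min with dicoumarol (5 µmol/L) before test compound was added. DHE was loaded for 30 min in the dark, then cells were trypsinized. 2-OH-E+ fluorescence was read by flow cytometry in FL2 (550–600 nm) on 10 000 live cells, dead cells gated out, as MFI against DMSO control. Triplicate.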

HaCaT [7] = experiment: Induction of apoptosis in human HaCaT cells at 5 umol/L after 18 hrs by 7-AAD staining based flow cytometry (reference value: 3 +/- 1%); format: functional
HaCaT [8] = experiment: Induction of apoptosis in human HaCaT cells at 5 umol/L preincubated with 5 umol/L NQO-1 inhibitor dicoumarol for 25 mins followed by compound treatment measured after 18 hrs by 7-AAD staining based flow cytometry (reference value: 4.3 +/- 2.6%); format: functional; parameters: scale not given: the % may be the effect or the level left

NAD(P)H dehydrogenase [quinone] 1 (Homo sapiens), sequence (P15559 whole entry): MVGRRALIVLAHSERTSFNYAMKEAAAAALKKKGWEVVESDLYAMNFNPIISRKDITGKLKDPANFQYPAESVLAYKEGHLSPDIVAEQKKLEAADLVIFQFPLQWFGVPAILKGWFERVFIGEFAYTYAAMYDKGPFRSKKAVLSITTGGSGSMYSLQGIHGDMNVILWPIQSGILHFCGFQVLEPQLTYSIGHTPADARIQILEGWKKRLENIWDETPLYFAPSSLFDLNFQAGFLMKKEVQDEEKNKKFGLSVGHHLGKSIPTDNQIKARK

CCc1noc(-c2cc3ccccc3s2)n1
pIC50 (HaCaT [1]): < 4.52

COC(=O)c1cc2c(s1)C(=O)c1ccccc1C2=O
pIC50 (HaCaT [1]): 6.15

CCc1noc(-c2ccc3sc4ccccc4c(=O)c3c2)n1
pIC50 (HaCaT [1]): < 4.52

CCc1noc(-c2ccc3c(c2)C(=O)C=CC3=O)n1
pIC50 (HaCaT [1]): 4.85

O=C1c2ccccc2C(=O)c2sc(-c3nnn[nH]3)cc21
pIC50 (HaCaT [1]): < 4.52

CCc1noc(-c2cc3c(OC)c4ccccc4c(OC)c3s2)n1
pIC50 (HaCaT [1]): 5.17

CC(=O)c1cc2c(s1)C(=O)c1ccccc1C2=O
Activity [2]: 0.8 µmol/L/min
Activity [3]: 1.2 µmol/L/min
Flu intensity (HaCaT [4]): 19.2
Flu intensity (HaCaT [5]): 500
Flu intensity (HaCaT [6]): 434.5
Activity (HaCaT [7]): 4.2%
Activity (HaCaT [8]): 3.7%

CCc1noc(-c2cc3c(OC)ccc(OC)c3s2)n1
pIC50 (HaCaT [1]): < 4.52

CCc1noc(-c2cc3c(s2)C(=O)c2ccccc2C3=O)n1
Activity [2]: 0.5 µmol/L/min
pIC50 (HaCaT [1]): 6.44
Activity [3]: 0.9 µmol/L/min
Flu intensity (HaCaT [4]): 25.2
Flu intensity (HaCaT [5]): 930.1
Flu intensity (HaCaT [6]): 558.7
Activity (HaCaT [7]): 39.3%
Activity (HaCaT [8]): 6.9%

O=C1c2ccccc2C(=O)c2sc([N+](=O)[O-])cc21
Activity [2]: 4.6 µmol/L/min
pIC50 (HaCaT [1]): 5.74
Activity [3]: 2 µmol/L/min
Flu intensity (HaCaT [4]): 138
Flu intensity (HaCaT [5]): 973.8
Flu intensity (HaCaT [6]): 1022
Activity (HaCaT [7]): 5.6%
Activity (HaCaT [8]): 3.4%

CCc1noc(-c2cc3c(OC)c4ccccc4cc3s2)n1
pIC50 (HaCaT [1]): < 4.52

Cc1nnc(-c2cc3c(s2)C(=O)c2ccccc2C3=O)o1
pIC50 (HaCaT [1]): 7.10

O=C(Nc1cc2c(s1)C(=O)c1ccccc1C2=O)c1ccccc1
pIC50 (HaCaT [1]): 5.64

CCc1noc(C=C2c3ccccc3C(=O)c3ccccc32)n1
pIC50 (HaCaT [1]): 5.19

O=C(O)c1cc2c(s1)C(=O)c1ccccc1C2=O
pIC50 (HaCaT [1]): < 4.52

CCc1nnc(-c2cc3c(s2)C(=O)c2ccccc2C3=O)o1
pIC50 (HaCaT [1]): 6.82

CCc1noc(-c2ccc3ccccc3c2)n1
pIC50 (HaCaT [1]): < 4.52

CCc1noc(-c2ccc3c(=O)c4ccccc4oc3c2)n1
pIC50 (HaCaT [1]): < 4.52

CC1=CC(=O)c2ccccc2C1=O [MENADIONE]
Activity [2]: 1 µmol/L/min
Activity [3]: 2.1 µmol/L/min
Flu intensity (HaCaT [4]): 44
Flu intensity (HaCaT [5]): 431.9
Flu intensity (HaCaT [6]): 457.2
Activity (HaCaT [7]): 4.8%
Activity (HaCaT [8]): 3.1%

O=C1c2ccccc2C(=O)c2sc(-c3nnc(-c4ccccc4)o3)cc21
pIC50 (HaCaT [1]): < 4.52

Cc1nnc(-c2cc3c(s2)C(=O)c2ccccc2C3=O)s1
pIC50 (HaCaT [1]): 5.43

CC(=O)/C=C/c1cc2c(s1)C(=O)c1ccccc1C2=O
pIC50 (HaCaT [1]): < 4.52

O=C1c2ccccc2C(=O)c2c([N+](=O)[O-])csc21
pIC50 (HaCaT [1]): 5.96

CCc1noc(-c2cc3c(s2)C(=O)C=CC3=O)n1
pIC50 (HaCaT [1]): 4.96

CCc1nc(-c2ccc3c(c2)C(=O)c2ccccc2C3=O)no1
pIC50 (HaCaT [1]): < 4.52

CCc1nc(-c2cc3c(s2)C(=O)c2ccccc2C3=O)no1
pIC50 (HaCaT [1]): 6.24

O=C1c2ccccc2C(=O)c2sc(-c3nnco3)cc21
pIC50 (HaCaT [1]): 6.66

CCCC(=O)Nc1cc2c(s1)C(=O)c1ccccc1C2=O
pIC50 (HaCaT [1]): 5.24

CCc1noc(-c2cccs2)n1
pIC50 (HaCaT [1]): < 4.52

N#Cc1cc2c(s1)C(=O)c1ccccc1C2=O
pIC50 (HaCaT [1]): 6.34

CN/N=C/c1cc2c(s1)C(=O)c1ccccc1C2=O
pIC50 (HaCaT [1]): < 4.52

CCc1noc(C2=CC(=O)c3ccccc3C2=O)n1
pIC50 (HaCaT [1]): < 4.52

O=Cc1cc2c(s1)C(=O)c1ccccc1C2=O
pIC50 (HaCaT [1]): 5.92

Nc1cc2c(s1)C(=O)c1ccccc1C2=O
Activity [2]: 0.8 µmol/L/min
pIC50 (HaCaT [1]): < 4.52
Activity [3]: 1.1 µmol/L/min
Flu intensity (HaCaT [4]): 76.7
Flu intensity (HaCaT [5]): 518
Flu intensity (HaCaT [6]): 502.3
Activity (HaCaT [7]): 5.6%
Activity (HaCaT [8]): 3.2%

CCc1noc(-c2ccc(C(C)=O)cc2)n1
pIC50 (HaCaT [1]): < 4.52

O=C(/C=C/c1cc2c(s1)C(=O)c1ccccc1C2=O)c1ccccc1
pIC50 (HaCaT [1]): < 4.52

CCc1nnc(-c2cc3c(s2)C(=O)c2ccccc2C3=O)s1
pIC50 (HaCaT [1]): < 4.82

CCc1noc(-c2cc3c(s2)Cc2ccccc2C3=O)n1
pIC50 (HaCaT [1]): 5.14

COc1ccc(C(=O)Nc2cc3c(s2)C(=O)c2ccccc2C3=O)cc1
pIC50 (HaCaT [1]): 5.96

Cc1cc2c(s1)C(=O)c1ccccc1C2=O
Activity [2]: 0.3 µmol/L/min
pIC50 (HaCaT [1]): 5.28
Activity [3]: 1.1 µmol/L/min
Flu intensity (HaCaT [4]): 11.5
Flu intensity (HaCaT [5]): 517
Flu intensity (HaCaT [6]): 633.5
Activity (HaCaT [7]): 4.3%
Activity (HaCaT [8]): 4.3%

CCc1noc(-c2cc3cc4ccccc4cc3s2)n1
pIC50 (HaCaT [1]): < 4.52

O=C1c2ccccc2C(=O)c2sccc21 [THIOPHENONAPHTHOQUINONE]
Activity [2]: 1.2 µmol/L/min
Activity [3]: 1.2 µmol/L/min
Flu intensity (HaCaT [4]): 10.5
Flu intensity (HaCaT [5]): 552.7
Flu intensity (HaCaT [6]): 583.3
Activity (HaCaT [7]): 4%
Activity (HaCaT [8]): 7.4%

CCCCc1nnc(-c2cc3c(s2)C(=O)c2ccccc2C3=O)o1
pIC50 (HaCaT [1]): 5.72

CCc1noc(-c2ccc3c(c2)C(=O)c2ccccc2C3=O)n1
pIC50 (HaCaT [1]): < 4.52

O=C1c2ccccc2C(=O)c2sc(-c3nncs3)cc21
pIC50 (HaCaT [1]): 6.52

CCc1noc(-c2cc3oc4ccccc4c(=O)c3s2)n1
pIC50 (HaCaT [1]): < 4.52

CCc1noc(-c2cc(C(C)=O)cs2)n1
pIC50 (HaCaT [1]): < 4.52

CCC(=O)Nc1cc2c(s1)C(=O)c1ccccc1C2=O
pIC50 (HaCaT [1]): 5.02

CCc1noc(-c2ccccc2)n1
pIC50 (HaCaT [1]): < 4.52

CC(C)C(=O)Nc1cc2c(s1)C(=O)c1ccccc1C2=O
pIC50 (HaCaT [1]): 5.48

CCc1noc(-c2ccc(C(=O)c3ccccc3)s2)n1
pIC50 (HaCaT [1]): < 4.52

NNC(=O)c1cc2c(s1)C(=O)c1ccccc1C2=O
pIC50 (HaCaT [1]): 5.77

O=C1c2ccccc2C(=O)c2sc(/C=N/Nc3ccccc3)cc21
pIC50 (HaCaT [1]): < 4.52
